The target in data set [1] is T1, Large neutral amino acids transporter small subunit 1 (Homo sapiens, UniProt Q01650). Nature of the data set: Inhibition of LAT1 in human MCF7 cells assessed as potentiation of bestatin-induced antiproliferative activity by measuring reduction in cell viability at 25 uM measured after 72 hrs by resazurin dye-based fluorimetric analysis. A digest of the protocol: (§1)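 MCF-7 cells seeded 2 × 10^4/well on collagen-coated plates, treated one day later in growth medium with inhibitor (25 or 100 µM) plus bestatin or cisplatin (100 µM) for up to 3 days. Viability read daily by resazurin fluorescence (ex 560/em 590 nm). Viability is treated relative to untreated control. Mean ± SD, n=3.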
T1 sequence (Q01650 whole entry): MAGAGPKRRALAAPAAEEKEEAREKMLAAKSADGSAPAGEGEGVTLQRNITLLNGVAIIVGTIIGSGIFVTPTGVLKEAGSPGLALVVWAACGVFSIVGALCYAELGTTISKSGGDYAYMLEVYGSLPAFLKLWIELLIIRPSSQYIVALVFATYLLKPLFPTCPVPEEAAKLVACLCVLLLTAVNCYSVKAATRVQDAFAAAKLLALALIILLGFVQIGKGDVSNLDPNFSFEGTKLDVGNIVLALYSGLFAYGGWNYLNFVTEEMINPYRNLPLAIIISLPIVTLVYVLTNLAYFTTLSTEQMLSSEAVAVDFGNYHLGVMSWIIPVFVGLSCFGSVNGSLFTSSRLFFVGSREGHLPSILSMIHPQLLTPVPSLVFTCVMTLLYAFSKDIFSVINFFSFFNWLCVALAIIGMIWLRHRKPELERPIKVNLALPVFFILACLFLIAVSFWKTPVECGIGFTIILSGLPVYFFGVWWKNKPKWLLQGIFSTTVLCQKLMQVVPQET

A short description of data set [2]: AUC (0 to 480 min) in mouse brain at 23 umol/kg, ip administered as bolus by LC-MS analysis. In kind it is ADME, organism-based. Details: time < 8 hr, dose 23 umol/kg, route intraperitoneal. The note with it: in vivo, 8 h. A digest of the protocol:
(§2)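 Male adult mice (25 ± 5 g) given a single i.p. bolus at 23 µmol/kg. The dosing solution was 1.36 mM in 10% (v/v) DMSO, 20% (w/v) hydroxypropyl-β-cyclodextrin and 0.9% NaCl. Animals were decapitated at seven time points from 10 to 480 min. Plasma and tissues were acetonitrile-precipitated with repaglinide internal standard and analysed by LC-MS. Parameters were derived from concentration–time data, mean ± SEM (n=3).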

Data set [3] can be described thus: AUC (0 to 480 min) in mouse kidney at 23 umol/kg, ip administered as bolus by LC-MS analysis. The note with it: in vivo, 8 h. In kind it is ADME, organism-based. Also on record: time < 8 hr, dose 23 umol/kg, route intraperitoneal. In a few lines:
as §2

Data set [4] in a line: Fraction unbound in mouse liver at 23 umol/kg, ip administered as bolus by LC-MS analysis. In kind it is ADME, organism-based. A digest of the protocol: (§3)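 Unbound fraction was measured by equilibrium dialysis at 100 µM in mouse plasma and in brain, liver, kidney, heart and prostate homogenates.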
The target in data set [5] is T1, Large neutral amino acids transporter small subunit 1. The data set is described as follows: Inhibition of LAT1 in human MCF7 cells assessed as potentiation of cisplatin-induced antiproliferative activity by measuring reduction in cell viability at 100 uM measured after 48 hrs by resazurin dye-based fluorimetric analysis. In a few lines: as §1
Data set [6] is described as follows: Plasma concentration in mouse at 23 umol/kg, ip measured after 180 mins. In kind it is ADME, organism-based.
In data set [7] the target is T1, Large neutral amino acids transporter small subunit 1. Nature of the data set: Competitive inhibition of [14C]-L-leucine uptake at LAT1 in human MCF7 cells at 100 uM preincubated for 10 mins followed by addition of substrate measured during 5 mins by liquid scintillation counting. In kind it is cell-based. In a few lines:
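MCF-7 cells seeded 1 × 10^5/well, used one day later. Washed and pre-incubated 10 min at 37 °C in choline-chloride HBSS (Na+-free, 25 mM HEPES, pH 7.4), then 5 min at 37 °C with 0.157 µM [14C]-L-leucine plus 1-1000 µM inhibitor (DMSO blank). Ice-cold washes, NaOH lysis, scintillation counting. IC50 by nonlinear regression over 8 concentrations. Mean ± SD, n=3.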

In the next data set the test system is Mus musculus. The data set is described as follows: Binding affinity to LAT1 in mouse brain assessed as inhibition of [14C]-L-leucine uptake at 23 umol/kg, ip measured 180 mins post perfusion with [14C]-L-leucine. In kind it is functional. The note with it: 3 h. In a few lines: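 Mice under ketamine/xylazine anaesthesia had the right common carotid artery cannulated. Brains were perfused at 37 °C, 2.5 mL/min, for 30 s with 0.157 µM [14C]-L-leucine, then 2 s with analyte-free buffer at 4 °C. Perfusion took place 10 or 180 min after 23 µmol/kg i.p. dosing.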

A short description of data set [8]: Terminal half life in mouse prostate at 23 umol/kg, ip administered as bolus by LC-MS analysis. Conditions: read-out: beta t1/2. In kind it is ADME, organism-based, Prostate gland. A digest of the protocol:
(§4)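 Adult male mice (25 ± 5 g) given a single i.p. bolus of 23 µmol/kg, dosing solution 1.36 mM in 10% (v/v) DMSO, 20% (w/v) hydroxypropyl-β-cyclodextrin, 0.9% NaCl in water. Decapitation at time points 10–480 min; plasma, brain, liver, prostate, kidney, heart collected. Acetonitrile precipitation with repaglinide internal standard, LC-MS (ESI positive). tmax and t½β taken from concentration-time data; mean ± SEM, n=3.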

Data set [9] is described as follows: Metabolic stability in mouse liver microsomes at 37 degreeC in presence of NADPH regenerating system measured after 2 hrs by HPLC analysis. In kind it is ADME, Microsome. In a few lines:
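Incubated at 37 °C for 2 h with mouse liver S9 fraction or with mouse liver microsomes plus NADPH; monitored by UV-HPLC chromatograms.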

Data set [10] can be described thus: fCmax in mouse liver at 23 umol/kg, ip administered as bolus by LC-MS analysis. In kind it is ADME, organism-based. Conditions: in vivo. In a few lines:
(§5)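 Male mice (25 ± 5 g) dosed i.p. as a bolus at 23 µmol/kg in DMSO/hydroxypropyl-β-cyclodextrin/saline vehicle, sampled at time points 10–480 min; plasma and tissue homogenates (1:3 water) analysed by LC-MS. […] Mean ± SEM.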

The nature of data set [11]: Aqueous solubility of the compound measured after 4 hrs by HPLC method. In kind it is physicochemical.
Data set [12] is described as follows: Cmax in mouse kidney at 23 umol/kg, ip administered as bolus by LC-MS analysis. In kind it is ADME, organism-based. Details: dose 23 umol/kg, route intraperitoneal. The note with it: in vivo. In a few lines: as §2
Data set [13] is described as follows: Tmax in mouse plasma at 23 umol/kg, ip administered as bolus by LC-MS analysis. In kind it is ADME, organism-based. A digest of the protocol: as §4
Data set [14] in a line: AUC (0 to 480 min) in mouse liver at 23 umol/kg, ip administered as bolus by LC-MS analysis. In kind it is ADME, organism-based. Also on record: dose 23 umol/kg, time < 8 hr, route intraperitoneal. Conditions: in vivo, 8 h. A digest of the protocol: as §2
Data set [15] can be described thus: Fraction unbound in mouse plasma at 23 umol/kg, ip administered as bolus by LC-MS analysis. In kind it is ADME, organism-based. In a few lines:
as §3

In data set [16] the target is T1, Large neutral amino acids transporter small subunit 1. The data set is described as follows: Inhibition of LAT1 in human MCF7 cells assessed as potentiation of cisplatin-induced antiproliferative activity by measuring reduction in cell viability at 100 uM measured after 72 hrs by resazurin dye-based fluorimetric analysis. In a few lines:
as §1

The test system of a further data set is MCF7. Nature of the data set: Antiproliferative activity against human MCF7 cells assessed as reduction in cell viability at 25 measured after 48 hrs by resazurin dye-based fluorimetric analysis. In kind it is functional. A digest of the protocol:
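MCF-7 cells were seeded at 2 × 10^4 cells/well on collagen-coated plates and treated one day later. Agents were given alone or combined (25 or 100 µM with 100 µM partner drug) in growth medium for 3 days. Viability was read daily by resazurin fluorescence (ex 560/em 590 nm) and expressed relative to untreated controls.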

Data set [17] can be described thus: fCmax in mouse heart at 23 umol/kg, ip administered as bolus by LC-MS analysis. In kind it is ADME, organism-based. Conditions: in vivo. In a few lines: as §5
Data set [18] has as its target T1, Large neutral amino acids transporter small subunit 1. The data set is described as follows: Competitive binding to LAT1 in human MCF7 cells at 100 uM after 30 mins in presence of OATP 1B1/1B3 inhibitor rifampicin by HPLC analysis. In kind it is cell-based. In a few lines:
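MCF-7 cells incubated 30 min at 37 °C in HBSS (pH 7.4) holding 100 µM test compound plus 500 µM competitor. Cells washed three times with ice-cold HBSS and lysed in 0.1 M NaOH. Cell-associated compound measured by HPLC against a lysate-spiked standard curve and normalised to protein. Mean ± SD, n=3.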

Data set [19] can be described thus: Tmax in mouse brain at 23 umol/kg, ip administered as bolus by LC-MS analysis. In kind it is ADME, organism-based. A digest of the protocol:
as §4

Data set [20] has as its target T1, Large neutral amino acids transporter small subunit 1. The data set is described as follows: Drug uptake in human MCF7 cells assessed as LAT1 mediated drug transport per mg of protein at 100 uM measured 5 mins after cold wash by HPLC analysis. In kind it is ADME, cell-based. Conditions: mcf7, 5 min. A digest of the protocol:
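MCF-7 monolayers were incubated with 100 µM compound in HBSS at 37 °C for 5 or 30 min. Cells got three washes with ice-cold or warm (37 °C) HBSS; in the warm 30 min arm they were washed after 5 min and again after 30 min. Lysates (0.1 M NaOH) were quantified by HPLC-UV against a spiked lysate standard curve and normalised to protein (Bio-Rad assay).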

Molecules are shown by their SMILES. Converted amounts (≈) assume the structure as drawn. The source made the active and inactive calls. The calls are words filed in the database; no cut-off is given here.

The source of these data is ChEMBL document CHEMBL4425108, “A Selective and Slowly Reversible Inhibitor of l-Type Amino Acid Transporter 1 (LAT1) Potentiates Antiproliferative Drug Efficacy in Cancer Cells” (J Med Chem, 2016).

Consider `CNC(=O)COc1ccc(-c2c(C#N)c(NC(=O)c3cccc(C[C@H](N)C(=O)O)c3)n3c(nc4ccccc43)c2C#N)cc1`, for which the Activity in data set [1] was 52.6%; in data set [5], 60.4%; in [16], 81.9%. For the same compound, the values for the AUC in [2], in data set [3] and in data set [14] were 11 nmol/g/min, 1426 nmol/g/min and 1930 nmol/g/min, respectively. The fraction unbound in [4] and in data set [15] was 0.0098 in each case. Also, in data set [6], the concentration at 3 h amounted to 230 nM. Besides, the inhibition in data set [7] was 77.8%. Besides, the inhibition in vivo at 23 µmol/kg in the data set on Mus musculus is 14%. Moreover, the half-life in data set [8] is 12 min. For the same compound, in data set [9], the Stability entry was “Stable”. Further, the fCmax in data set [10] came out at 0.38 nmol/g; in data set [17] it was 0.08 nmol/g. The amount in solution in data set [11] (solubility at 4 h) came to 1160 µg/mL (≈ 1970 µM). In addition, the Cmax in data set [12] was 22.5 nmol/g. In addition, the Tmax is 10 min in data set [13] and 30 min in data set [19]. Besides, in the data set on MCF7, the result was inactive. The result in data set [18] was Active. Besides, the Drug uptake in [20] came to 2.8 nmol/mg.
